Reference: ChEMBL document CHEMBL4020720, “Oxadiazole-substituted naphtho[2,3-b]thiophene-4,9-diones as potent inhibitors of keratinocyte hyperproliferation. Structure-activity relationships of the tricyclic quinone skeleton and the oxadiazole substituent” (Eur J Med Chem, 2017)

Legend:
[1] = tested on: HaCaT; test: Antihyperproliferative activity against human HaCaT cells after 48 hrs by MTT assay; assay type: functional, cell-based
Method in brief: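 HaCaT keratinocytes (mycoplasma-negative) exposed to compounds for 48 h, then MTT added (5 mg/mL stock in PBS) for 2 h at 37 °C. Formazan dissolved in DMSO and read at 570 nm, with 630 nm background. Inhibition = (1 − test/control) × 100, from test means (N = 3) against controls (N = 6-8). IC50 by nonlinear regression.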

[2] = target: NAD(P)H dehydrogenase [quinone] 1 (Homo sapiens) (UniProt P15559); test: Induction of recombinant human NQO-1-mediated superoxide generation assessed as two-electron reduction of compound by measuring SOD-inhibitable reduction of cytochrome c per unit enzyme at […] by spectrophotometric analysis (reference value: 0.2 +/- 0.1 micromol/L/min)
[3] = tested on: HaCaT; test: Induction of superoxide generation in human HaCaT cells assessed as 2-OH-E+ oxidized product formation by measuring mean fluorescence intensity at 5 umol/L preincubated with 5 umol/L NQO-1 inhibitor dicoumarol for 25 mins followed by compound treatment measured after 18 hrs by flow cytometry (reference value: 407.59 +/- 68.7); assay type: functional
Method in brief: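 HaCaT cells were cultured as for the chronic assay and preincubated 25 min with dicoumarol (5 µmol/L) before test compound was added. DHE was loaded for 30 min in the dark, then cells were trypsinized. 2-OH-E+ fluorescence was read by flow cytometry in FL2 (550–600 nm) on 10 000 live cells, dead cells gated out, as MFI against DMSO control. Triplicate.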

[4] = target: T1, NADPH--cytochrome P450 reductase (Homo sapiens, UniProt P16435); test: Induction of recombinant human CPR-mediated superoxide generation assessed as one-electron reduction of compound by measuring SOD-inhibitable reduction of succinoylated cytochrome c per 2 mU enzyme at […] by spectrophotometric analysis (reference value: 0.2 +/- 0.1 micromol/L/min)
T1 sequence (P16435 whole entry): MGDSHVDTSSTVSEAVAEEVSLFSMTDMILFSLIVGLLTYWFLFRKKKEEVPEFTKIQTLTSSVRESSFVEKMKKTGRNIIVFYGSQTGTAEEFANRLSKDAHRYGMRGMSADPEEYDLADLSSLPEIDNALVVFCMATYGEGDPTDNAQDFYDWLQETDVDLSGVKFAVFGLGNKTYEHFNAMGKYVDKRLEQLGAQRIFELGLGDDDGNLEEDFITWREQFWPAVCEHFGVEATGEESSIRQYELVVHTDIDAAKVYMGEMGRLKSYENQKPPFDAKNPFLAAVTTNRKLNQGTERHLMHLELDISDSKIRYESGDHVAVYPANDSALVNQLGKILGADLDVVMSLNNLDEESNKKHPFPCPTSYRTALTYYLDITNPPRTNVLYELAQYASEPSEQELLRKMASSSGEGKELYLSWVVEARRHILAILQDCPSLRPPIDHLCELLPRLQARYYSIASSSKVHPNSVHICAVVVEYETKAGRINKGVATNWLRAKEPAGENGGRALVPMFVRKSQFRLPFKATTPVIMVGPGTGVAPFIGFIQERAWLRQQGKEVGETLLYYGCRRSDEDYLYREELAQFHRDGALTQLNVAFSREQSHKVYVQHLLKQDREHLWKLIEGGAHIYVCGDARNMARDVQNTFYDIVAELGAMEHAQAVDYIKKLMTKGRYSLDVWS

[5] = tested on: HaCaT; test: Induction of apoptosis in human HaCaT cells at 5 umol/L after 18 hrs by 7-AAD staining based flow cytometry (reference value: 3 +/- 1%); assay type: functional
[6] = tested on: HaCaT; test: Induction of superoxide generation in human HaCaT cells assessed as 2-OH-E+ oxidized product formation by measuring mean fluorescence intensity at 5 umol/L after 18 hrs by flow cytometry (reference value: 367.5 +/- 80.1); assay type: functional
Method in brief: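 HaCaT keratinocytes grown in DMEM with 10% FBS and penicillin/streptomycin for 24 h at 37 °C, then exposed to test compound (5 µM, 0.1% DMSO final) for 18 h. DHE was added and loaded for 30 min, with shaking for the first 5 min, in the dark. Cells were trypsinized and read by flow cytometry (488 nm excitation, FL2 550–600 nm), 10 000 live cells, dead cells gated out. Read-out is MFI versus DMSO control; triplicate.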

[7] = tested on: HaCaT; test: Induction of apoptosis in human HaCaT cells at 5 umol/L preincubated with 5 umol/L NQO-1 inhibitor dicoumarol for 25 mins followed by compound treatment measured after 18 hrs by 7-AAD staining based flow cytometry (reference value: 4.3 +/- 2.6%); assay type: functional; set-up: scale not given: the % may be the effect or the level left
[8] = tested on: HaCaT; test: Induction of superoxide generation in human HaCaT cells assessed as 2-OH-E+ oxidized product formation by measuring mean fluorescence intensity at 50 umol/L after 30 mins by flow cytometry (reference value: 7.1 +/- 5.2); assay type: functional

NAD(P)H dehydrogenase [quinone] 1 (Homo sapiens), sequence (P15559 whole entry): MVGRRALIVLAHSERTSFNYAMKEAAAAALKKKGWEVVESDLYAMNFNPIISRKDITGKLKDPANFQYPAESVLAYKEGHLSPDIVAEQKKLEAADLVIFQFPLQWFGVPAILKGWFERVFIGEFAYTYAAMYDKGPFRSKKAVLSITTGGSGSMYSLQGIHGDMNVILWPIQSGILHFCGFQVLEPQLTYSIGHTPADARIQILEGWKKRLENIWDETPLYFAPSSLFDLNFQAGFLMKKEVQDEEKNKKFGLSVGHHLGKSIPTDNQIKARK

| Structure (SMILES) | IC50 [1] [µM] | further results |
| --- | --- | --- |
| CCc1noc(-c2cc3c(s2)C(=O)C=CC3=O)n1 | 11 | – |
| CCc1noc(-c2cc3c(s2)Cc2ccccc2C3=O)n1 | 7.3 | – |
| O=C(O)c1cc2c(s1)C(=O)c1ccccc1C2=O | > 30 | – |
| O=C1c2ccccc2C(=O)c2sc(/C=N/Nc3ccccc3)cc21 | > 30 | – |
| O=Cc1cc2c(s1)C(=O)c1ccccc1C2=O | 1.2 | – |
| O=C(Nc1cc2c(s1)C(=O)c1ccccc1C2=O)c1ccccc1 | 2.3 | – |
| O=C1c2ccccc2C(=O)c2c([N+](=O)[O-])csc21 | 1.1 | – |
| Cc1cc2c(s1)C(=O)c1ccccc1C2=O | 5.2 | Activity [2]: 0.3 µmol/L/min; Flu intensity [3]: 633.5; Activity [4]: 1.1 µmol/L/min; Activity [5]: 4.3%; Flu intensity [6]: 517; Activity [7]: 4.3%; Flu intensity [8]: 11.5 |
| CCCCc1nnc(-c2cc3c(s2)C(=O)c2ccccc2C3=O)o1 | 1.9 | – |
| CCc1noc(C2=CC(=O)c3ccccc3C2=O)n1 | > 30 | – |
| CCc1noc(-c2ccc3sc4ccccc4c(=O)c3c2)n1 | > 30 | – |
| CCC(=O)Nc1cc2c(s1)C(=O)c1ccccc1C2=O | 9.6 | – |
| CC(=O)/C=C/c1cc2c(s1)C(=O)c1ccccc1C2=O | > 30 | – |
| CCCC(=O)Nc1cc2c(s1)C(=O)c1ccccc1C2=O | 5.7 | – |
| Nc1cc2c(s1)C(=O)c1ccccc1C2=O | > 30 | Activity [2]: 0.8 µmol/L/min; Flu intensity [3]: 502.3; Activity [4]: 1.1 µmol/L/min; Activity [5]: 5.6%; Flu intensity [6]: 518; Activity [7]: 3.2%; Flu intensity [8]: 76.7 |
| O=C1c2ccccc2C(=O)c2sc(-c3nnn[nH]3)cc21 | > 30 | – |
| CCc1noc(-c2cc3c(OC)c4ccccc4cc3s2)n1 | > 30 | – |
| CCc1noc(-c2ccc3ccccc3c2)n1 | > 30 | – |
| N#Cc1cc2c(s1)C(=O)c1ccccc1C2=O | 0.46 | – |
| CCc1noc(-c2ccc3c(c2)C(=O)C=CC3=O)n1 | 14 | – |
| CCc1noc(-c2ccc(C(C)=O)cc2)n1 | > 30 | – |
| CCc1noc(-c2ccc(C(=O)c3ccccc3)s2)n1 | > 30 | – |
| CCc1nnc(-c2cc3c(s2)C(=O)c2ccccc2C3=O)o1 | 0.15 | – |
| CCc1noc(-c2cc3c(OC)c4ccccc4c(OC)c3s2)n1 | 6.7 | – |
| CCc1noc(-c2cc3cc4ccccc4cc3s2)n1 | > 30 | – |
| CCc1noc(-c2cc(C(C)=O)cs2)n1 | > 30 | – |
| O=C1c2ccccc2C(=O)c2sc(-c3nnc(-c4ccccc4)o3)cc21 | > 30 | – |

| Structure (SMILES) | IC50 [1] [µM] | further results |
| --- | --- | --- |
| CC1=CC(=O)c2ccccc2C1=O [MENADIONE] | – | Activity [2]: 1 µmol/L/min; Flu intensity [3]: 457.2; Activity [4]: 2.1 µmol/L/min; Activity [5]: 4.8%; Flu intensity [6]: 431.9; Activity [7]: 3.1%; Flu intensity [8]: 44 |
| O=C1c2ccccc2C(=O)c2sc(-c3nncs3)cc21 | 0.3 | – |
| CCc1noc(-c2cc3c(OC)ccc(OC)c3s2)n1 | > 30 | – |
| CCc1noc(-c2cccs2)n1 | > 30 | – |
| CN/N=C/c1cc2c(s1)C(=O)c1ccccc1C2=O | > 30 | – |
| O=C1c2ccccc2C(=O)c2sc(-c3nnco3)cc21 | 0.22 | – |
| COc1ccc(C(=O)Nc2cc3c(s2)C(=O)c2ccccc2C3=O)cc1 | 1.1 | – |
| CCc1nc(-c2ccc3c(c2)C(=O)c2ccccc2C3=O)no1 | > 30 | – |
| CCc1nc(-c2cc3c(s2)C(=O)c2ccccc2C3=O)no1 | 0.58 | – |
| CCc1noc(-c2cc3c(s2)C(=O)c2ccccc2C3=O)n1 | 0.36 | Activity [2]: 0.5 µmol/L/min; Flu intensity [3]: 558.7; Activity [4]: 0.9 µmol/L/min; Activity [5]: 39.3%; Flu intensity [6]: 930.1; Activity [7]: 6.9%; Flu intensity [8]: 25.2 |
| CC(C)C(=O)Nc1cc2c(s1)C(=O)c1ccccc1C2=O | 3.3 | – |
| O=C(/C=C/c1cc2c(s1)C(=O)c1ccccc1C2=O)c1ccccc1 | > 30 | – |
| CCc1noc(C=C2c3ccccc3C(=O)c3ccccc32)n1 | 6.5 | – |
| CC(=O)c1cc2c(s1)C(=O)c1ccccc1C2=O | – | Activity [2]: 0.8 µmol/L/min; Flu intensity [3]: 434.5; Activity [4]: 1.2 µmol/L/min; Activity [5]: 4.2%; Flu intensity [6]: 500; Activity [7]: 3.7%; Flu intensity [8]: 19.2 |
| CCc1noc(-c2cc3oc4ccccc4c(=O)c3s2)n1 | > 30 | – |
| CCc1noc(-c2ccccc2)n1 | > 30 | – |
| CCc1noc(-c2ccc3c(=O)c4ccccc4oc3c2)n1 | > 30 | – |
| Cc1nnc(-c2cc3c(s2)C(=O)c2ccccc2C3=O)o1 | 0.08 | – |
| CCc1noc(-c2cc3ccccc3s2)n1 | > 30 | – |
| O=C1c2ccccc2C(=O)c2sc([N+](=O)[O-])cc21 | 1.8 | Activity [2]: 4.6 µmol/L/min; Flu intensity [3]: 1022; Activity [4]: 2 µmol/L/min; Activity [5]: 5.6%; Flu intensity [6]: 973.8; Activity [7]: 3.4%; Flu intensity [8]: 138 |
| COC(=O)c1cc2c(s1)C(=O)c1ccccc1C2=O | 0.71 | – |
| NNC(=O)c1cc2c(s1)C(=O)c1ccccc1C2=O | 1.7 | – |
| CCc1nnc(-c2cc3c(s2)C(=O)c2ccccc2C3=O)s1 | > 15 | – |
| O=C1c2ccccc2C(=O)c2sccc21 [THIOPHENONAPHTHOQUINONE] | – | Activity [2]: 1.2 µmol/L/min; Flu intensity [3]: 583.3; Activity [4]: 1.2 µmol/L/min; Activity [5]: 4%; Flu intensity [6]: 552.7; Activity [7]: 7.4%; Flu intensity [8]: 10.5 |
| Cc1nnc(-c2cc3c(s2)C(=O)c2ccccc2C3=O)s1 | 3.7 | – |
| CCc1noc(-c2ccc3c(c2)C(=O)c2ccccc2C3=O)n1 | > 30 | – |
